Assay [1] can be described thus: Binding affinity to rat brain cell membrane. The class given is cell membranes.
Assay [2] is filed under the species Homo sapiens. The experiment in a line: Induction of PI3K phosphorylation in calcium free HCAEC at 100 nM after 10 mins incubation by Western blot analysis. The method, boiled down:
(§1)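 Ca2+-free human coronary artery endothelial cells treated 10 min with 100 nM free or dextran-conjugated compound (conjugate dose expressed as equivalent bound compound); phospho-PI3K, phospho-PDK1, phospho-AKT, phospho-eNOS (Ser1177, Ser615) and PIP3 assessed, with or without PI3K inhibitor wortmannin; Western blots representative of three independent experiments.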

The species named for assay [3] is Homo sapiens. The experiment in a line: Induction of PIP3 level in calcium free HCAEC at 100 nM after 10 mins incubation by Western blot analysis. In kind it is functional. The method, boiled down:
as §1
In general terms: A western blot detects proteins with antibodies after separation by electrophoresis.

For assay [4], the species on record is Homo sapiens. The experiment in a line: Induction of PI3K phosphorylation in calcium free HCAEC at 100 nM after 10 mins incubation by Western blot analysis in presence of wortmannin. In outline: as §1
For assay [5], the species on record is Homo sapiens. The experiment in a line: Induction of PIP3 level in calcium free HCAEC at 100 nM after 10 mins incubation by Western blot analysis in presence of wortmannin. The class given is functional. The method, boiled down:
as §1

For assay [6], the species on record is Homo sapiens. The experiment in a line: Induction of PI3K in calcium free HCAEC assessed as PDK1 phosphorylation at 100 nM after 10 mins incubation by Western blot analysis. The method, boiled down:
as §1

The species entered for assay [7] is Homo sapiens. Briefly: Induction of PI3K in calcium free HCAEC assessed as PDK1 phosphorylation at 100 nM after 10 mins incubation by Western blot analysis in presence of wortmannin. The method, boiled down:
as §1

The species entered for assay [8] is Homo sapiens. The experiment in a line: Induction of PI3K in calcium free HCAEC assessed as Akt phosphorylation at 100 nM after 10 mins incubation by Western blot analysis. In outline: as §1
The species named for assay [9] is Homo sapiens. The experiment in a line: Induction of PI3K in calcium free HCAEC assessed as Akt phosphorylation at 100 nM after 10 mins incubation by Western blot analysis in presence of wortmannin. In outline: as §1
The target of assay [10] is T1, Nitric oxide synthase 3 (Homo sapiens) (UniProt P29474).
T1 sequence (whole entry): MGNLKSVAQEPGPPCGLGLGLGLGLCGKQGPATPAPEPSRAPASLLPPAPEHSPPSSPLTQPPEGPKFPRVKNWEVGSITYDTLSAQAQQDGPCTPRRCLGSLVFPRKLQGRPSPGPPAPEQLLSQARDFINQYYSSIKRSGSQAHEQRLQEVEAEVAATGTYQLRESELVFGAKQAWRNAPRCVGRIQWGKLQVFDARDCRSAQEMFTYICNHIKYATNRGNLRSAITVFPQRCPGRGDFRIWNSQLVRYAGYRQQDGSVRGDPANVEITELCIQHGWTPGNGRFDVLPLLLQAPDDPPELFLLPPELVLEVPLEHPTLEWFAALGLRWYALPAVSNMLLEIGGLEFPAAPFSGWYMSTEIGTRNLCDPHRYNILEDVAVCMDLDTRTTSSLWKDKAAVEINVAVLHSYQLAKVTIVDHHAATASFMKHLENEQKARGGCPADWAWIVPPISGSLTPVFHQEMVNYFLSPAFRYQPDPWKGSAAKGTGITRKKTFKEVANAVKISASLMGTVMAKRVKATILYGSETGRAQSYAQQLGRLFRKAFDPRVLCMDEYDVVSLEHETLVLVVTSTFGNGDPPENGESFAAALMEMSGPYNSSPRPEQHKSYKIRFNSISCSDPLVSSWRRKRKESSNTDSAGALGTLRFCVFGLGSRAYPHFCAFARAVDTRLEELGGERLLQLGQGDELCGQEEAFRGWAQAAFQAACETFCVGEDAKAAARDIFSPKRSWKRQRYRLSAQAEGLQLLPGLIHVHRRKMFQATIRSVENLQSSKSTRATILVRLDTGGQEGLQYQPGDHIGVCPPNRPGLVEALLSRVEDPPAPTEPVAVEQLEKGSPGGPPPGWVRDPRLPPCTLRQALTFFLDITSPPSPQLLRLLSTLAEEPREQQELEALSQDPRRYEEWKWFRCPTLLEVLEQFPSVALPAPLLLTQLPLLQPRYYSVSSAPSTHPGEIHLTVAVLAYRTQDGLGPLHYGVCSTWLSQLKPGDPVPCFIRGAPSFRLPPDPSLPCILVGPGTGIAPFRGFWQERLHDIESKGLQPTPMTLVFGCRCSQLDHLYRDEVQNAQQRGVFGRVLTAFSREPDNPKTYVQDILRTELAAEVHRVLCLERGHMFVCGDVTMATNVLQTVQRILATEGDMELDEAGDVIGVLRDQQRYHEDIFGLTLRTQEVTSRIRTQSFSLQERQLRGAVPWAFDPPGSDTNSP
Briefly: Induction of eNOS activation in calcium free HCAEC assessed as phosphorylation at serine 1177 at 100 nM after 10 mins incubation. The method, boiled down:
as §1

For assay [11], the target named is T1, Nitric oxide synthase 3 (Homo sapiens). Briefly: Induction of eNOS activation in calcium free HCAEC assessed as phosphorylation at serine 615 at 100 nM after 10 mins incubation. In outline: as §1
The target is the same in assay [12]. The experiment in a line: Induction of eNOS activation in calcium free HCAEC assessed as phosphorylation at serine 1177 at 100 nM after 10 mins incubation in presence of wortmannin. In outline:
as §1

The target is the same in assay [13]. The experiment in a line: Induction of eNOS activation in calcium free HCAEC assessed as phosphorylation at serine 615 at 100 nM after 10 mins incubation in presence of wortmannin. In outline:
as §1

For assay [14], the species on record is Homo sapiens. The experiment in a line: Effect on eNOS phosphorylation at Thr 495 in calcium free HCAEC at 100 nM after 10 mins incubation. In kind it is functional.
Assay [15] deals with brain. The experiment in a line: Binding affinity to rat brain cell membrane at 10 uM.

SMILES strings stand for the structures. Active and inactive are the calls of the source. No cut-off for these calls is given here.

By Ki is commonly meant a measure of affinity in units of concentration, obtained from inhibition or displacement. For `Oc1ccc(/C=C/c2cc(O)cc(O)c2)cc1` [RESVERATROL], the affinity in assay [1], expressed as Ki, was 102 nM.
As to `Oc1cc(O)c2c(c1)O[C@H](c1ccc(O)c(O)c1)[C@H](O)C2`, the result in [2], in assay [3], in [6], in assay [8], in [10] and in assay [11] was Active. The outcome in assay [4], in [5], in [7], in assay [9], in [12] and in assay [13] was inactive. Moreover, the result in assay [14] and in assay [15] was inactive.
In turn, `O=C(O[C@@H]1Cc2c(O)cc(O)cc2O[C@@H]1c1cc(O)c(O)c(O)c1)c1cc(O)c(O)c(O)c1` [EPIGALOCATECHIN GALLATE] returned an inhibitory constant (Ki) in [1] of 25 nM.
Take `O=C(O[C@@H]1Cc2c(O)cc(O)cc2O[C@@H]1c1ccc(O)c(O)c1)c1cc(O)c(O)c(O)c1` [EPICATECHIN GALLATE]: the Ki in assay [1] was 25 nM. This counts as double-digit nanomolar.

Values taken from ChEMBL document CHEMBL3286178, “Cell membrane mediated (-)-epicatechin effects on upstream endothelial cell signaling: evidence for a surface receptor” (Bioorg Med Chem Lett, 2014).
